Test results reported in ChEMBL document CHEMBL4219235, “Novel fatty acid chain modified GLP-1 derivatives with prolonged in vivo glucose-lowering ability and balanced glucoregulatory activity” (Bioorg Med Chem, 2018).
Calls of active or inactive are those of the source.

Experiments:
[1] = tested on: INS1; assay: Cytoprotective activity against STZ-induced oxidative stress in rat INS-1 cells assessed as cell death at 10 to 100 nM after 24 hrs by MTT assay (reference value: 45%); assay type: functional
[2] = tested on: Mus musculus; assay: Antidiabetic activity in STZ-induced diabetic Kunming mouse model assessed as reduction in HbA1c level at 25 nmol/kg, ip administered once daily for 3 weeks measured at post last dose by Beckman coulter based method; assay type: functional, organism-based
Procedure, shortened: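 STZ diabetes induced with 40 mg/kg/day i.p. for 5 consecutive days after overnight fasting. Mice with fasting glucose ≥11.1 mM were grouped by matched body weight and dosed 25 nmol/kg i.p. once daily for 3 weeks; saline served as control. Fasting plasma glucose was measured every five days, and HbA1c at day 24; n = 6/group.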

[3] = tested on: Mus musculus; assay: Antidiabetic activity in C57BL/6 mouse assessed as reduction in blood glucose level at 25 nmol/kg, ip treated 30 mins prior to glucose challenge measured after 120 mins by IPGTT; assay type: functional, organism-based
Procedure, shortened: (§1)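 Male C57BL/6 mice, 6 weeks old, fasted overnight (12 h), n = 6/group; given 25 nmol/kg or saline i.p., then i.p. glucose challenge (2.0 g/kg) 30 min later, set as 0 h. Glucose challenges were repeated at 6 h intervals to mimic three meals a day. Blood glucose was followed and AUC calculated.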

[4] = target: Glucagon-like peptide 1 receptor (Homo sapiens, UniProt P43220); assay: Agonist activity at recombinant human GLP1 receptor expressed in HEK293 cells assessed as cAMP accumulation by TR-FRET assay; assay type: functional, cell-based
Sequence of Glucagon-like peptide 1 receptor (P43220 whole entry): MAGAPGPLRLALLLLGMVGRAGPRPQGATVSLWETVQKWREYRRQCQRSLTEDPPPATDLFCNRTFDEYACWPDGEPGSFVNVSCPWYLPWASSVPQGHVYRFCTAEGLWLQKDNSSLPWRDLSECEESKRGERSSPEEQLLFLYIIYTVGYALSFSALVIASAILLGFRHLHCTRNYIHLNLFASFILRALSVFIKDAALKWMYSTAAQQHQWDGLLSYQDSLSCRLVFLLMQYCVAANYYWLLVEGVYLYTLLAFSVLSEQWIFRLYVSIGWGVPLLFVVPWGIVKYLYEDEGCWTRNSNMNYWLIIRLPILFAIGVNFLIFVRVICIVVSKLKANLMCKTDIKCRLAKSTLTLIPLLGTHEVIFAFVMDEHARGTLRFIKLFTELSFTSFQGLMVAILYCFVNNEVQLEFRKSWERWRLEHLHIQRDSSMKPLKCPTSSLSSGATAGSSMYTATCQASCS

[5] = tested on: INS1; assay: Cytoprotective activity against STZ-induced oxidative stress in rat INS-1 cells assessed as cell death at 1 nM after 24 hrs by MTT assay (reference value: 45%); assay type: functional
[6] = tested on: Mus musculus; assay: Antidiabetic activity in STZ/diet-induced obese C57BL/6 mouse assessed as reduction in body weight gain at 25 nmol/kg, ip administered daily for 4 weeks measured daily during compound dosing; assay type: functional, organism-based
Procedure, shortened: (§2)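 Male C57BL/6J DIO mice on high-fat diet were treated for 4 weeks with saline as control; LFD-fed mice (n = 6/group) were used as normal reference. Water intake, food intake and body weight were recorded daily. Terminal serum leptin and adiponectin were measured by ELISA. TC, TG, HDL, LDL, ALT and AST were measured on a clinical chemistry analyzer.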

[7] = tested on: Mus musculus; assay: Antidiabetic activity in C57BL/6 mouse assessed as reduction in blood glucose AUC (0 to 120 mins) at 25 nmol/kg, ip treated 30 mins prior to glucose challenge by IPGTT; assay type: functional, organism-based; procedure, shortened: as §1
[8] = tested on: Mus musculus; assay: Antidiabetic activity in STZ/diet-induced obese C57BL/6 mouse assessed as reduction in serum AST level at 25 nmol/kg, ip administered daily for 4 weeks measured post last dose; assay type: functional, organism-based; procedure, shortened: as §2
[9] = tested on: INS1; assay: Cytoprotective activity against H2O2-induced glucolipotoxicity in rat INS-1 cells assessed as increase in cell viability at 1 to 100 nM after 24 hrs by MTT assay; assay type: functional, cell-based
Procedure, shortened: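 INS-1 cells, about 5000/well, were seeded for 4 h, then stressed with one of: glucolipotoxic medium (25 mM glucose + 0.4 mM oleate-BSA), 50 µM H2O2 or 1 µM STZ. Peptide (1, 10 or 100 nM) was added and cells were incubated 24 h. Viability was read by MTT (200 µg/mL, 3 h, 37 °C), formazan dissolved in DMSO, A570. Triplicate, repeated three times.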

[10] = tested on: INS1; assay: Cytoprotective activity against STZ-induced oxidative stress in rat INS-1 cells assessed as reduction in apoptosis at 10 nM after 24 hrs by Annexin-V-FITC/propidium iodide staining based flow cytometric analysis; assay type: functional, cell-based
Procedure, shortened: (§3)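 INS-1 cells, about 5000/well, were seeded for 24 h, then exposed to glucolipotoxic medium, 50 µM H2O2 or 1 µM STZ, plus peptide at 10 nM, for 24 h. Apoptosis was analyzed by flow cytometry; triplicate, repeated three times.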

[11] = tested on: Mus musculus; assay: Hypoglycemic activity in STZ-induced diabetic Kunming mouse model assessed as reduction in glucose AUC (0 to 36 hrs) at 150 nmol/kg, ip administered as single dose; assay type: functional, organism-based
Procedure, shortened: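 Non-fasted STZ-diabetic Kunming mice with free access to food and water received a single i.p. injection (25 or 150 nmol/kg) or saline; n = 6/group. Blood glucose was followed over time. Euglycemic duration was defined as time below 8.35 mmol/L, and glucose AUC0–36h was calculated.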

[12] = tested on: Mus musculus; assay: Antidiabetic activity in STZ/diet-induced obese C57BL/6 mouse assessed as reduction in serum total triglyceride level at 25 nmol/kg, ip administered daily for 4 weeks measured post last dose; assay type: functional, organism-based; procedure, shortened: as §2
[13] = tested on: Rattus norvegicus; assay: Antidiabetic activity in Sprague-Dawley rat assessed as blood glucose level at 25 nmol/kg, ip treated 30 mins prior to glucose challenge measured at 15 mins interval for 180 mins by OGTT (reference value: 13.8 +/- 1.31 nmol/L); assay type: functional
[14] = tested on: Mus musculus; assay: Antidiabetic activity in STZ/diet-induced obese C57BL/6 mouse assessed as reduction in size of brown adipocytes at 25 nmol/kg, ip administered daily for 4 weeks measured post last dose; assay type: functional, organism-based
[15] = tested on: Mus musculus; assay: Antidiabetic activity in C57BL/6 mouse assessed as reduction in blood glucose level at 25 nmol/kg, ip treated 30 mins prior to glucose challenge measured up to 90 mins by IPGTT; assay type: functional, organism-based; procedure, shortened: as §1
[16] = tested on: INS1; assay: Cytoprotective activity against H2O2-induced glucolipotoxicity in rat INS-1 cells assessed as reduction in apoptosis at 10 nM after 24 hrs by Annexin-V-FITC/propidium iodide staining based flow cytometric analysis; assay type: functional, cell-based; procedure, shortened: as §3
[17] = tested on: Mus musculus; assay: Antidiabetic activity in STZ/diet-induced obese C57BL/6 mouse assessed as increase in serum adiponectin level at 25 nmol/kg, ip administered daily for 4 weeks measured post last dose; assay type: functional, organism-based; procedure, shortened: as §2
[18] = target: Albumin (Homo sapiens, UniProt P02768); assay: Binding affinity to human serum albumin after 3 hrs by LC-MS/MS analysis; design: concentration or dose not given beside the values
Sequence of Albumin (P02768 whole entry): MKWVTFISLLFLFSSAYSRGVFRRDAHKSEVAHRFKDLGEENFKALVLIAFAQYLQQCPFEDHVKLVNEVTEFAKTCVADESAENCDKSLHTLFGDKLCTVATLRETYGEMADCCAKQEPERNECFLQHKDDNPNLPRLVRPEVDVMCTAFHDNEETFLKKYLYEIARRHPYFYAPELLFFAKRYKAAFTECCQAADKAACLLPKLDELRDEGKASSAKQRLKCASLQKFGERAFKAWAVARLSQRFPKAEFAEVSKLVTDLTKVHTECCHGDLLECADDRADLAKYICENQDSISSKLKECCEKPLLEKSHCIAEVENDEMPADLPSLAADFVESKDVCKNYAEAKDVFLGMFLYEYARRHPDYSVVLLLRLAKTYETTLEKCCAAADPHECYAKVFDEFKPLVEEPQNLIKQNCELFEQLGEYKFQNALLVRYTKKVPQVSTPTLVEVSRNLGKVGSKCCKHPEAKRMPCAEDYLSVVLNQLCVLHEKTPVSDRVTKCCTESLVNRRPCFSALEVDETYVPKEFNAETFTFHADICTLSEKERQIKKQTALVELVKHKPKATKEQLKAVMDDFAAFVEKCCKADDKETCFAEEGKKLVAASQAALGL
Procedure, shortened: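 HSA was coupled to NHS-activated Sepharose (6–7 mg HSA/mL wet resin); an inactivated albumin-free resin served as control. Peptide (100 µg/mL in PBS) was incubated with each resin for 3 h at 25 °C. After centrifugation, unbound peptide in the supernatant was quantified by LC-MS/MS.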

[19] = tested on: Mus musculus; assay: Antidiabetic activity in STZ/diet-induced obese C57BL/6 mouse assessed as reduction in ratio of LDL to HDL level at 25 nmol/kg, ip administered daily for 4 weeks measured post last dose; assay type: functional, organism-based; procedure, shortened: as §2
[20] = tested on: Mus musculus; assay: Antidiabetic activity in STZ-induced diabetic Kunming mouse model assessed as increase in islet beta-cell area 25 nmol/kg, ip administered once daily for 3 weeks measured post last dose by hematoxylin and eosin staining based assay; assay type: functional, organism-based
Procedure, shortened: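 STZ-diabetic mice were dosed 25 nmol/kg i.p. once daily; normal mice and saline-treated mice served as references. After 21 days the pancreas was fixed, sectioned at 5 µm and stained with H&E. Islet area was measured by manually tracing the islet perimeter; n = 6/group.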

[21] = tested on: Rattus norvegicus; assay: Antidiabetic activity in Sprague-Dawley rat assessed as time required to increase in plasma insulin level at 25 nmol/kg, ip treated 30 mins prior to glucose challenge by ELISA; assay type: functional
Procedure, shortened: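 Male SD rats (200–250 g), fasted 12 h, n = 6/group, received 25 nmol/kg i.p. or saline 30 min before an oral glucose load (10 g/kg, set as 0 min). EDTA plasma insulin was measured by rat insulin ELISA.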

CC[C@H](C)[C@H](NC(=O)[C@H](Cc1ccccc1)NC(=O)[C@H](CCC(=O)O)NC(=O)[C@H](CCCCN)NC(=O)[C@H](C)NC(=O)[C@H](C)NC(=O)[C@H](CCC(N)=O)NC(=O)CNC(=O)[C@H](CCC(=O)O)NC(=O)[C@H](CC(C)C)NC(=O)[C@H](Cc1ccc(O)cc1)NC(=O)[C@H](CO)NC(=O)[C@H](CO)NC(=O)[C@@H](NC(=O)[C@H](CC(=O)O)NC(=O)[C@H](CO)NC(=O)[C@@H](NC(=O)[C@H](Cc1ccccc1)NC(=O)[C@@H](NC(=O)CNC(=O)[C@H](CCC(=O)O)NC(=O)CNC(=O)[C@@H](N)Cc1cnc[nH]1)[C@@H](C)O)[C@@H](C)O)C(C)C)C(=O)N[C@@H](C)C(=O)N[C@@H](Cc1c[nH]c2ccccc12)C(=O)N[C@@H](CC(C)C)C(=O)N[C@H](C(=O)N[C@@H](CCCCN)C(=O)NCC(=O)N[C@@H](CCCNC(=N)N)C(=O)N[C@@H](CSC1CC(=O)N(CCCCCCCCCCCC(=O)O)C1=O)C(N)=O)C(C)C (stereo partly specified)
Activity [1]: 21.9% | Activity [2]: Active | Activity [3]: Active | EC50 [4]: 0.0198 nM | Activity [5]: 28.8% | Activity [6]: Active | Activity [7]: Active | Activity [8]: Active | Activity [9]: Active | Activity [10]: Active | Activity [11]: Active | Activity [12]: Active | Activity [13]: 6.7e+06 nmol/L | Activity [14]: Active | Activity [15]: inactive | Activity [16]: Active | Activity [17]: Active | Activity [18]: 62.4% | Activity [19]: inactive | Activity [20]: Active | Time [21]: 15 to 60 min
